In the library only some 5.8% were active in any assay of this set; here they are far more common.
T cruzi growth-1 = inhibitors of T. cruzi proliferation; AID 624255; 77,000 tested, 5.9% active; inhibition, % at 8.34 µM; T. cruzi beta-gal in NIH3T3, GalScreen luminescence, 90 h;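 active = mean inhibition above about 93%, with at least 55% of replicates each passing it, limit read from the data, passing the limit was not always enough; inconclusive = only one of those two conditions holds; inactive = neither condition holds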
KDM4C inh = KDM4C (human) demethylase inhibition; 96,000 tested, 0.15% active; Q9H3R0; inhibition, % at 12.5 µM; GST-KDM4C 2-372, H3K9me3 peptide, LANCE TR-FRET; AID 720574;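 active = mean replicate inhibition above about 25%, with at least 55% of replicates also reaching it, limit read from the data, passing the limit was not always enough; inconclusive = only one of those two conditions met; inactive = neither condition met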
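Test system: N-terminal GST-fused human GASC-1 (KDM4C) fragment, residues 2-372; quantity: GASC-1 enzyme at 10 nM final in reaction; dosing: single dose; schedule: 30 min demethylation and 1 h detection at room temperature; signal: LANCE TR-FRET, excitation 340 nm, emissions 618 and 671 nm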
IDH1 R132H inh = inhibitors of human IDH1 R132H; inhibition, % at 10 µM; 70,000 tested, 0.18% active; O75874; IDH1 R132H reductase, diaphorase/resazurin fluorescence, 60 min; in the data active = inhibition above about 34%; inconclusive = no clear call, values can overlap the other calls; inactive = below about 11%
Target sequence (O75874 whole entry R132H): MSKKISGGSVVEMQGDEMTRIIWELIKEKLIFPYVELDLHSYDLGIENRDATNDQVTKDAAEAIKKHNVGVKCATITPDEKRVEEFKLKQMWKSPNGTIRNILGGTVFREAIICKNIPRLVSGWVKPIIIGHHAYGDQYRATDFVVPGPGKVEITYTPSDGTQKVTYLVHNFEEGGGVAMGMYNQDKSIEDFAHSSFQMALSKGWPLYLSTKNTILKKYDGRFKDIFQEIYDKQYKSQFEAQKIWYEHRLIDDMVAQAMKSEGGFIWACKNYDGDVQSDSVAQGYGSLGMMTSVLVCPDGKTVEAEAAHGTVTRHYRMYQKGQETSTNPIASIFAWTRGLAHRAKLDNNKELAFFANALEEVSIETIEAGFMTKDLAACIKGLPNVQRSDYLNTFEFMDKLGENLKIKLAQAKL
Pf Dd2 inh = inhibitors of Plasmodium falciparum Dd2 growth; P. falciparum Dd2 growth, SYBR Green, 72 h; hits give low values; activity change, % at 10 µM; 94,000 tested, 2.3% active; in the data active = activity change below about -80%; inconclusive = no clear call, values can overlap the other calls
T cruzi growth-2 = Trypanosoma cruzi proliferation inhibition; shares compounds with T cruzi growth-1; inhibition, % at 8.35 µM; 5,600 tested, 72% active; T. cruzi beta-gal in NIH3T3, GalScreen luminescence, 90 h;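 active = mean replicate inhibition above about 95% and at least 55% of replicates individually reaching it, limit read from the data; inconclusive = only one of the two criteria is met; inactive = neither criterion is met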
T cruzi growth-3 = blocks T. cruzi growth in NIH3T3 host cells. shares compounds with T cruzi growth-1. T. cruzi beta-gal in NIH3T3, GalScreen luminescence, 90 h. inhibition, % at 2.09 µM. 5,600 tested, 21% active;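 active = mean inhibition above about 95%, with at least 55% of replicates also reaching it, limit read from the data; inconclusive = meets just one of the two conditions; inactive = meets neither condition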
NIH3T3 tox = NIH/3T3 (mouse) viability loss; shares compounds with T cruzi growth-1; NIH/3T3 viability, CellTiter-Glo ATP luminescence, 90 h; cytotoxicity (signal decrease), % at 8.35 µM; 5,600 tested, 14% active; AID 651742;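 active = mean signal decrease across replicates above about 35% based on untreated-well scatter, with enough replicates individually passing, limit read from the data; inconclusive = no rule stated though some were filed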
NIH3T3 tox 2 = kills mouse NIH/3T3 fibroblasts. shares compounds with T cruzi growth-1. NIH/3T3 viability, CellTiter-Glo ATP luminescence, 90 h. inhibition, % at 24.9 µM. 5,600 tested, 56% active. AID 651744;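 active = mean loss of cell viability signal at or above a set limit, and enough replicates individually reaching it; inconclusive = meets only the mean limit or only the replicate share; inactive = meets neither condition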
Large screens that a line does not name were inactive (follow-up assays come after a bar, where shown).

O=C(C[C@@H]1C[C@H]2c3cc(NS(=O)(=O)c4ccc(F)cc4)ccc3O[C@H]2[C@@H](CO)O1)N1CCc2ccccc2C1	T cruzi growth-1 117 | T cruzi growth-2 inactive | T cruzi growth-3 inactive | NIH3T3 tox inactive | NIH3T3 tox 2 inactive
COc1cccc(-c2ccc([C@H]3[C@H]4CN(CC5CCOCC5)CCCCN4[C@H]3CO)cc2)c1	T cruzi growth-1 104 (no result: KDM4C inh, IDH1 R132H inh) | T cruzi growth-2 inactive | T cruzi growth-3 inactive | NIH3T3 tox inactive | NIH3T3 tox 2 58
O=C(C1CCCC1)N1CC2(C1)[C@@H](c1ccccc1)[C@H](CO)N2CCC(F)(F)F	none (no result: T cruzi growth-1, IDH1 R132H inh)
C[C@@H]1CN([C@H](C)CO)C(=O)c2c(c3ccccc3n2C)-c2ccccc2CO[C@H]1CN(C)C	T cruzi growth-1 106 | T cruzi growth-2 inactive | T cruzi growth-3 inactive | NIH3T3 tox inactive | NIH3T3 tox 2 inactive
C[C@@H]1CN([C@@H](C)CO)C(=O)c2cc(NS(C)(=O)=O)ccc2O[C@@H](C)CCCCO[C@@H]1CN(C)S(=O)(=O)c1cccs1	none
C[C@H](CO)N1C[C@H](C)[C@H](CN(C)S(=O)(=O)c2cccs2)Oc2c(NC(=O)Nc3ccc(C(F)(F)F)cc3)cccc2C1=O	T cruzi growth-1 103.1 | T cruzi growth-2 inactive | T cruzi growth-3 inactive | NIH3T3 tox 56.1 | NIH3T3 tox 2 105.1
CCC(=O)N(C(=O)CC)c1cc2oc3ccccc3c2cc1OC	none (no result: T cruzi growth-1, KDM4C inh, Pf Dd2 inh)
C[C@@H]1CN([C@H](C)CO)C(=O)c2cc(NC(=O)c3ccncc3)ccc2O[C@@H](C)CCCCO[C@@H]1CN(C)S(=O)(=O)c1ccc(Cl)cc1	T cruzi growth-1 inconclusive, Pf Dd2 inh inconclusive (no result: IDH1 R132H inh) | T cruzi growth-2 95 | T cruzi growth-3 inactive | NIH3T3 tox inactive | NIH3T3 tox 2 inactive
O=C(C[C@H]1CC[C@H]2[C@@H](COC[C@@H](O)CN2C(=O)c2ccccc2)O1)NCc1cccc(F)c1	none (no result: IDH1 R132H inh)
O=C(N[C@@H]1CC[C@H](CCNC(=O)C2CCC2)O[C@@H]1CO)c1ccncc1	none (no result: T cruzi growth-1)
C[C@@H]1CN([C@H](C)CO)C(=O)c2cccc(NC(=O)C3CCOCC3)c2O[C@H]1CN(C)C(=O)Nc1cccc2ccccc12	T cruzi growth-1 103 (no result: IDH1 R132H inh) | T cruzi growth-2 inactive | T cruzi growth-3 inactive | NIH3T3 tox inactive | NIH3T3 tox 2 inconclusive
COc1ccc(CN(C)C[C@H]2OCCCC[C@@H](C)Oc3ccc(NC(=O)Nc4ccc(C(F)(F)F)cc4)cc3C(=O)N([C@H](C)CO)C[C@@H]2C)cc1	none (no result: KDM4C inh, IDH1 R132H inh)
C[C@@H]1CCCCO[C@H](CN(C)C(=O)Nc2cccc3ccccc23)[C@H](C)CN([C@@H](C)CO)C(=O)c2cc(NC(=O)C3CCCCC3)ccc2O1	none (no result: IDH1 R132H inh)
C[C@@H]1CN([C@@H](C)CO)C(=O)c2cccc(NC(=O)C3CCOCC3)c2O[C@H]1CN(C)C(=O)Nc1ccc(C(F)(F)F)cc1	T cruzi growth-1 99 | T cruzi growth-2 inactive | T cruzi growth-3 inactive | NIH3T3 tox inactive | NIH3T3 tox 2 29
Cc1cccc(S(=O)(=O)N2CCCCN3[C@H](CO)[C@H](c4ccc(C#C[C@H](C)O)cc4)[C@@H]3C2)c1	none (no result: IDH1 R132H inh)
O=C(C[C@@H]1C=C[C@H](NS(=O)(=O)c2ccc(F)cc2)[C@@H](CO)O1)NCc1ccccc1F	none (no result: T cruzi growth-1, IDH1 R132H inh)
Cc1noc(C)c1S(=O)(=O)Nc1ccc2c(c1)C(=O)N([C@@H](C)CO)C[C@H](C)[C@@H](CN(C)Cc1ccc(C(F)(F)F)cc1)O2	none (no result: IDH1 R132H inh)
O=C(NC1CCC1)[C@@H]1[C@@H](CO)[C@@H]2Cn3c(ccc(-c4cccc(F)c4)c3=O)[C@H]1N2Cc1cocn1	T cruzi growth-1 100.4 (no result: IDH1 R132H inh, Pf Dd2 inh) | T cruzi growth-2 inactive | T cruzi growth-3 inactive | NIH3T3 tox inactive | NIH3T3 tox 2 inactive
C/C=C/c1ccc2c(c1)O[C@@H](CN(C)Cc1ccccc1F)[C@H](C)CN([C@H](C)CO)S2(=O)=O	T cruzi growth-1 114 | T cruzi growth-2 98 | T cruzi growth-3 inactive | NIH3T3 tox 51 | NIH3T3 tox 2 102
CN1c2ccc(-c3ccccc3F)cc2[C@@H]2[C@@H](CCN2S(=O)(=O)c2ccc(F)cc2)[C@H]1CO	T cruzi growth-1 107.6 (no result: IDH1 R132H inh) | T cruzi growth-2 111.4 | T cruzi growth-3 inactive | NIH3T3 tox inconclusive | NIH3T3 tox 2 49.5
C[C@@H]1CCCCO[C@H](CN(C)C(=O)NC2CCCCC2)[C@@H](C)CN([C@H](C)CO)C(=O)c2cc(NC(=O)Nc3ccc(C(F)(F)F)cc3)ccc2O1	none (no result: IDH1 R132H inh)
C[C@H]1CN([C@@H](C)CO)C(=O)c2cc(NC(=O)Cc3ccccc3)ccc2O[C@H]1CN(C)C(=O)Nc1ccc(C(F)(F)F)cc1	none
CCCC#Cc1ccc2c(c1)O[C@H](CN(C)C(=O)CC1CC1)[C@@H](C)CN([C@@H](C)CO)S2(=O)=O	T cruzi growth-1 111.0 | T cruzi growth-2 103.6 | T cruzi growth-3 inactive | NIH3T3 tox inactive | NIH3T3 tox 2 47.7
CC(C)C#Cc1ccc2c(c1)O[C@H](CN(C)C(=O)c1cccnc1)[C@@H](C)CN([C@H](C)CO)S2(=O)=O	none
COc1ccc(S(=O)(=O)N2C[C@H](O)COC[C@H]3O[C@H](CC(=O)N[C@H]4CCN(Cc5ccccc5)C4)CC[C@@H]32)cc1	none (no result: IDH1 R132H inh, Pf Dd2 inh)
Cc1noc(C)c1NC(=O)Nc1ccc2c(c1)C(=O)N([C@@H](C)CO)C[C@H](C)[C@@H](CN(C)S(=O)(=O)c1cn(C)cn1)OCCCC[C@H](C)O2	none
Cc1noc(C)c1S(=O)(=O)N(C)C[C@H]1OCCCC[C@@H](C)Oc2ccc(NC(=O)NC3CCCCC3)cc2C(=O)N([C@@H](C)CO)C[C@H]1C	none
C[C@H]1CN([C@@H](C)CO)S(=O)(=O)c2ccc(C#CCN(C)C)cc2O[C@H]1CN(C)C(=O)CC1CC1	T cruzi growth-1 inconclusive | T cruzi growth-2 100 | T cruzi growth-3 inactive | NIH3T3 tox inactive | NIH3T3 tox 2 inactive
COc1ccccc1S(=O)(=O)N(C)C[C@H]1Oc2cc(/C=C/c3ccccc3)ccc2S(=O)(=O)N([C@H](C)CO)C[C@H]1C	T cruzi growth-1 122 | T cruzi growth-2 102 | T cruzi growth-3 104 | NIH3T3 tox 43 | NIH3T3 tox 2 51

Source: PubChem BioAssay (Broad Institute)
